CHRM5 antagonist: antagonists of human muscarinic M5 receptor (CHRM5) | P08912 | CHO-hM5 cells, Fluo-8 calcium fluorescence, ACh EC80 | inhibition, % at 3 µM | 0.59% of 360,000 active | AID 624040;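 active means inhibition above a per-plate cutoff, the mean of that plate's test compounds plus 3 SD, cut at about 27% in these data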;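 further: 0% = acetylcholine EC80 with DMSO and 100% = DMSO without agonist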
CHRM4 antagonist: CHRM4 antagonism in calcium assay; P08173; CHO-hM4 cells, ACh EC80, Fluo-8 calcium fluorescence; inhibition, % at 3 µM; 0.73% of 360,000 active;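 active means inhibition above its plate's cutoff, the mean inhibition of sample wells plus 3 SD, cut at about 27% in these data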;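 further: 0% = acetylcholine EC80 with DMSO and 100% = DMSO without agonist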
Target sequence (P08173 whole entry, looked up): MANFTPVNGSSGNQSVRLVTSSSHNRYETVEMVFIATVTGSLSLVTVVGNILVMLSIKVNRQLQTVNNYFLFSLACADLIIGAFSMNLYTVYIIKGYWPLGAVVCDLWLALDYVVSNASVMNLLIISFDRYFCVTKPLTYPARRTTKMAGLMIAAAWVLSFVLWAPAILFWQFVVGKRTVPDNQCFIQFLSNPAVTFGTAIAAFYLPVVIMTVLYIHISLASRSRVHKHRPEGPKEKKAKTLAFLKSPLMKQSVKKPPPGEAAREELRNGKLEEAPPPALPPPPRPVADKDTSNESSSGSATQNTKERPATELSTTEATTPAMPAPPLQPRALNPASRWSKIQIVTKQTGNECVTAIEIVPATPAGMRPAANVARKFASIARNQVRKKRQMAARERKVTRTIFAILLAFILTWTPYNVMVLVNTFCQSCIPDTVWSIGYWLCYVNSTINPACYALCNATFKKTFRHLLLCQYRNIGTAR
CHRM5 PAM: potentiates acetylcholine response at human M5 receptor; CHO-K1 hM5, Fluo-8 calcium, ACh EC20 PAM; 0% = ACh EC20, 100% = ACh EC100; AID 624038; activation, % at 3 µM; 0.3% of 360,000 active;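 active means activation above the run cutoff, the mean activation of all test compounds plus 3 SD, cut at about 18% in these data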
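Probe or stimulus: acetylcholine, EC20 level; Assay system: human M5 receptor in CHO-K1 cells; Schedule: compound preincubation 140 s before EC20 acetylcholine addition; Technique: intracellular calcium via Fluo-8 fluorescence; Dosing: single-point, 3 µM nominal; Read-out basis: percent activation from peak-over-basal fluorescence ratio, scaled EC20-to-EC100 acetylcholine; Repeats: one well per compound, no replicates.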
CHRM4 agonist: agonists of human muscarinic M4 receptor (CHRM4) | 0.14% of 360,000 active | activation, % at 3 µM | CHO-K1 hM4/Gqi5, Fluo-8 calcium fluorescence; vehicle 0%, full acetylcholine response 100% | P08173;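 active means activation above the run mean over all test wells plus 3 SD, cut at about 32% in these data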;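 further: peak over basal fluorescence ratio per well then scaled between controls; 0% = DMSO wells and 100% = acetylcholine at EC100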
CHRM5 agonist: CHRM5 agonism in calcium assay. CHO-K1 hM5 cells, Fluo-8 calcium fluorescence; 0% DMSO wells, 100% maximal acetylcholine response. activation, % at 3 µM. 0.19% of 360,000 active;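 active means activation above the run's mean over test compounds plus 3 SD, cut at about 23% in these data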;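 further: signal is peak over basal fluorescence ratio across the kinetic read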
M4 PAM: CHRM4 positive allosteric modulation | P08173 | CHO-K1 hM4/Gqi5, Fluo-8 calcium fluorescence, ACh EC20; 0% = ACh EC20, 100% = maximal ACh | activation, % at 3 µM | 0.4% of 360,000 active;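 active means activation above its plate's cutoff, the mean activation of sample wells plus 3 SD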
Active calls of the source: *; ! = not active in a repeat. Rows were chosen to be rich in hits. Some 1.9% of all compounds tested hit in one or more screens of this group.

SMILES | CHRM5 antagonist | CHRM4 antagonist | CHRM5 PAM | CHRM4 agonist | CHRM5 agonist | M4 PAM
CCc1nc2ccc(C(=O)Nc3ccc(Cl)c(Cl)c3)cn2c1N(C)Cc1ccc(OC)cc1 | -6.4 | -0.9 | -3.7 | 2.2 | 1.5 | -6.8
CC(=O)c1cccc(NC(=O)C2Cc3c(-c4ccccc4Oc4ccccc4)ccnc3O2)c1 (stereo not given) | 10.1 | 19.8 | -5.3 | 6.9 | -1.2 | -6.7
CCCCNC(=O)CSc1nc2ccc(Nc3nc(N4CCOCC4)nc(N4CCOCC4)n3)cc2s1 | 12.1 | -3.7 | -7.6 | 5.4 | 2.9 | -14.1
O=c1cc(O)c2c(=O)[nH]c(=O)n(-c3ccccc3)c2[nH]1 | 5.4 | 8.2 | -3.3 | 1.7 | -5.0 | 15.9*
O=C1NC[C@H](CCCCN2C[C@H](Cc3ccc(O)cc3)N(CCc3ccccc3)C(=O)C2=O)N(CCC2CCCCC2)C1=O | -13.8 | -13.3 | 1.9 | 0.1 | -2.2 | -16.2
O=C(NCC1CCCO1)c1cccc2c1C(=O)c1ccc(N3CCC(Cc4ccccc4)CC3)cc1S2(=O)=O (stereo not given) | 34.4* | 34.5* | -39.2 | 73.0* | 42.8* | -21.2
CC(Oc1ccc(Cl)cc1)C(=O)NNC(=S)NC(=O)c1ccco1 (stereo not given) | 6.5 | 13.1 | -11.4 | 63.4* | 26.3* | -9.9
CS(=O)(=O)N1CCC(C(=O)Nc2ccc(C(N)=O)cc2)CC1 | 13.8 | 5.1 | -7.1 | -0.7 | -2.8 | -1.9
Cn1cc(C(=O)N2CCN(c3ccccn3)CC2)c(=O)c2cc(S(=O)(=O)N3CCOCC3)ccc21 | -3.9 | -7.4 | 20.1* | 1.3 | -1.8 | 7.9
Nc1[nH]ncc1-c1ccc(Cl)cc1 | -7.3 | 1.9 | 8.0 | 3.3 | 2.3 | 37.8*
Cc1ccc(CNC(=O)CCc2nc3ccccc3c(=O)[nH]2)cc1 | -9.7 | 2.1 | 35.8* | 0.5 | -4.9 | -3.0
O=C(Nc1ccc(Cl)c(Cl)c1)Nc1ccccc1NS(=O)(=O)c1cccs1 | 30.1* | 5.7 | -19.1 | 13.1 | 4.5 | -9.4
CCCS(=O)(=O)N1CCC(C(=O)N2CCCC2)CC1 | 10.6 | -10.2 | 20.9* | 0.9 | -1.0 | 7.2
COc1ccccc1OCC(O)CN1CCN(CC(=O)Nc2c(C)cccc2C)CC1 (stereo not given) | -2.3 | 28.3*! | 5.3 | 2.3 | 1.1 | -1.6
COC(=O)c1c(NC(C)=O)sc(C)c1C | -5.2 | 0.8 | 8.8 | 0.1 | -5.8 | -2.3
CC1=NN(C(=O)CSCc2ccccc2)C(O)(c2ccc(Cl)cc2)C1 (stereo not given) | 3.3 | -3.4 | 4.1 | 1.1 | -3.6 | 3.8
CCCCCC(=O)Nc1cc(S(=O)(=O)N2CCCCC2)ccc1N1CCOCC1 | 8.0 | -6.8 | 5.1 | -0.3 | -3.9 | 1.0
CCNc1nc(NC(C)C)nc(N(C)C#N)n1 | -0.2 | 5.1 | 5.0 | -0.3 | 1.9 | 5.9
Cc1ccc(S(=O)(=O)N2CCOCC2)cc1C(=O)N1C(=O)c2cccc(N)c2C1=O | -5.4 | -25.6 | 2.5 | 0.6 | -1.4 | 27.2*
Cc1cc2ccccc2n1CCNCc1c(C(=O)N2CCOCC2)nc2ccccn12 | 75.1* | 25.3 | -6.5 | 30.2 | 245.2* | -17.0
COc1ccc(OC)c(CN2C(=O)CCC2(C)c2nnnn2-c2c(C)cccc2C)c1 (stereo not given) | -1.5 | -3.1 | -0.1 | 4.0 | 3.5 | 8.8
CN(CC1COCCO1)C(=O)c1cc(COc2c(F)cccc2F)on1 (stereo not given) | -0.3 | 1.8 | -0.3 | 3.2 | -0.2 | 23.5*
CCN(c1ccccc1)S(=O)(=O)c1ccc(Cl)c(C(=O)OCC(=O)c2[nH]c(C)c(C(C)=O)c2C)c1 | 16.4 | 28.4* | -16.8 | 5.2 | -4.3 | -37.2
CCC(=O)C1CCCN(C(=O)CCc2nnc(C3(c4ccc(Cl)cc4)CCC3)o2)C1 (stereo not given) | -12.3 | -10.1 | 5.5 | 4.5 | -2.8 | 21.5*
CCCNC(=O)C[C@@H]1CC[C@H]2NC[C@H](O)COC[C@@H]2O1 | -2.4 | -6.2 | -3.4 | -0.1 | 1.1 | 2.8
